Results from ChEMBL document CHEMBL3045340, “Synthesis and antifungal activity of novel bisdithiocarbamate derivatives of carbohydrates against Fusarium oxysporum f. sp. lini” (2000).
Calls of active or inactive are those of the source. No cut-off for these calls is given here.

Key:
[1] = system: Fusarium oxysporum f. sp. lini; assay: Induction of delay in spore germination of Fusarium oxysporum f. sp. lini; type: functional, organism-based
Procedure, shortened: (§1)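 Fayret liquid medium with compound in DMF at 0.58 mM dithiocarbamoyl equivalent, inoculated with glass-wool-filtered spores (hemocytometer count) from 10-day-old MEA culture to 104 spores mL-1; shaken at 90 tpm, 20 °C, 12 h photoperiod, 7 days; spore germination and hyphal morphology of treated versus untreated fungus examined by light microscopy.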

[2] = system: Fusarium oxysporum f. sp. lini; assay: Antifungal activity against Fusarium oxysporum f. sp. lini assessed as inhibition of radial fungal growth at 0.58 mM after 6 days; type: functional; conditions: 144 h, read-out: GI
Procedure, shortened: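 Mycelial plug (6 mm) cut from margin of 4-day-old MEA culture placed on MEA plates containing compound (DMF vehicle, ≤1% v/v final) at 0.58 mM dithiocarbamoyl equivalent; 20 °C, 12 h photoperiod; colony diameter read daily over 6 days; percent growth inhibition versus untreated culture; three replicates per treatment, two runs; two-sample t-test, P 0.01.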

[3] = system: Fusarium oxysporum f. sp. lini; assay: Induction of morphological alterations in Fusarium oxysporum f. sp. lini; type: functional, organism-based; procedure, shortened: as §1
[4] = system: Fusarium oxysporum f. sp. lini; assay: Antifungal activity against Fusarium oxysporum f. sp. lini assessed as inhibition of radial fungal growth at 100 ppm after 6 days; type: functional
Procedure, shortened: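 Radial growth on malt extract agar. Compounds dissolved in N,N-dimethylformamide (final ≤1% v/v) were mixed into molten MEA at 50 °C, giving 0.58 mM equivalent of dithiocarbamoyl group. A 6 mm plug from the margin of a 4-day MEA culture was placed on each plate. Plates were held at 20 °C under a 12 h photoperiod, with colony diameter read daily for 6 days. Two runs, three replicates each; two-sample t-test against untreated cultures.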

[5] = system: Fusarium oxysporum f. sp. lini; assay: Inhibition of spore germination of Fusarium oxysporum f. sp. lini; type: functional, organism-based
Procedure, shortened: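 Liquid Fayret medium held N,N-dimethylformamide solutions at 0.58 mM equivalent of dithiocarbamoyl group. Spores were washed from a 10-day MEA culture, glass-wool filtered, counted by hemocytometer and seeded at 10^4 spores mL-1. Tubes were shaken at 90 tpm at 20 °C under a 12 h photoperiod for 7 days. Germination timing and hyphal morphology were assessed by light microscopy against untreated controls.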

Row | Compound | Activity [1] | inhibition of growth at 580 µM [2] | other results
1 | CCSC(=S)NCC(O)CNC(=S)SCC | Active | 27% | Activity [3]: Active
2 | CCN(CC)C(=S)SC[C@H]1OC(O)[C@H](O)[C@@H](SC(=S)N(CC)CC)[C@@H]1O (stereo not given in full) | Active | 18% | Activity [3]: Active
3 | CCN(CC)C(=S)SCC(CSC(=S)N(CC)CC)OC(C)=O |  | 12% | 
4 | CCN(CC)C(=S)S [DITIOCARB SODIUM] |  |  | inhibition of growth at 100 ppm ([4]; 144 h, read-out: GI): 18%; inhibition [5]: Active
5 | CCN(CC)C(=S)SC[C@H](O)[C@H]1O[C@@H]2OC(C)(C)O[C@@H]2[C@H]1SC(=S)N(CC)CC | Active | 17% | 
6 | CCCC(=O)OC(CSC(=S)N(CC)CC)CSC(=S)N(CC)CC |  | 12% | 
7 | CCCCCCCC(=O)OC(CSC(=S)N(CC)CC)CSC(=S)N(CC)CC |  | 7% | 
8 | CCN(CC)C(=S)SCC(O)CO (racemic) |  | 10% | 
9 | CCN(CC)C(=S)SCC(=O)CSC(=S)N(CC)CC |  | 12% | 
10 | CCN(CC)C(=S)SCC(O)CSC(=S)N(CC)CC | Active | 30% | Activity [3]: Active
11 | maneb |  |  | growth inhibition (GI) [4]: 12%; inhibition [5]: Active
